{
  "source": "ChEMBL document CHEMBL1147931",
  "about": "“3-(3,4,5-Trimethoxyphenyl)-1-oxo-2-propene: a novel pharmacophore displaying potent multidrug resistance reversal and selective cytotoxicity” (Bioorg Med Chem, 2007)",
  "key": {"HSC-4": {"tested_on": "HSC-4", "test": "Cytotoxicity against HSC4 cells", "format": "functional", "settings": "Homo sapiens", "outline": "(§1)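 Adherent cells pre-cultured 24 h in DMEM with 10% […] FBS, humidified 5% CO2, then exposed to a range of compound concentrations. Cells washed once with PBS, incubated 4 h in fresh medium with MTT, lysed in DMSO, viable cells read at 540 nm. CC50 from dose-response curves, average of two independent determinations.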"}, "[1]": {"test": "Cytotoxicity against HPC cells", "format": "cell-based", "settings": "human", "outline": "as §1"}, "[2]": {"test": "Cytotoxicity against HGF cells", "format": "cell-based", "settings": "human", "outline": "as §1"}, "HL-60 [3]": {"tested_on": "HL-60", "test": "Cytotoxicity against human HL60 cells", "format": "functional", "outline": "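HL-60 cells grown in RPMI1640 plus 10% FBS in humidified 5% CO2, exposed to a range of compound concentrations. Viable cells counted by trypan blue exclusion. CC50 from dose-response curves, average of two independent determinations.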"}, "HSC-3": {"tested_on": "HSC-3", "test": "Cytotoxicity against HSC3 cells", "format": "functional", "settings": "Homo sapiens", "outline": "as §1"}, "[4]": {"test": "Cytotoxicity against HPLF cells", "format": "cell-based", "settings": "human", "outline": "as §1"}, "HSC-2 [5]": {"tested_on": "HSC-2", "test": "Cytotoxicity against HSC2 cells", "format": "functional", "settings": "Homo sapiens", "outline": "as §1"}, "HL-60 [6]": {"tested_on": "HL-60", "test": "Effect on apoptosis in human HL60 cells assessed as increase in caspase 9 activation above 8 uM after 4 hrs", "format": "functional, cell-based"}, "HSC-2 [7]": {"tested_on": "HSC-2", "test": "Effect on apoptosis in HSC2 cells assessed as increase in caspase 3 activation at 8 uM after 4 hrs", "format": "functional, cell-based", "settings": "Homo sapiens", "outline": "(§2)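 HSC-2 cells (2×10^6) grown in DMEM with 10% FBS in humidified 5% CO2, incubated 4 h with 4, 8, 16 or 32 µM compound; actinomycin D 1 µg/mL as positive control. Lysate (200 µg protein) incubated 2 h at 37 °C with DEVD-pNA (caspase-3), IETD-pNA (caspase-8) or LEHD-pNA (caspase-9); released pNA read at 405 nm. Mean of 2–3 experiments.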"}, "HSC-2 [8]": {"tested_on": "HSC-2", "test": "Effect on apoptosis in HSC2 cells assessed as increase in caspase 9 activation at 32 uM after 4 hrs", "format": "functional, cell-based", "settings": "Homo sapiens", "outline": "as §2"}, "HL-60 [9]": {"tested_on": "HL-60", "test": "Effect on apoptosis in human HL60 cells assessed as increase in caspase 3 activation above 8 uM after 4 hrs", "format": "functional, cell-based"}, "HL-60 [10]": {"tested_on": "HL-60", "test": "Effect on apoptosis in human HL60 cells assessed as increase in caspase 8 activation above 8 uM after 4 hrs", "format": "functional, cell-based"}, "HSC-2 [11]": {"tested_on": "HSC-2", "test": "Effect on apoptosis in HSC2 cells assessed as increase in caspase 3 activation at 32 uM after 4 hrs", "format": "functional, cell-based", "settings": "Homo sapiens", "outline": "as §2"}, "HL-60 [12]": {"tested_on": "HL-60", "test": "Effect on apoptosis in human HL60 cells assessed as increase in caspase 3 activation at 4 uM after 4 hrs", "format": "functional, cell-based"}, "HSC-2 [13]": {"tested_on": "HSC-2", "test": "Effect on apoptosis in HSC2 cells assessed as increase in caspase 8 activation at 32 uM after 4 hrs", "format": "functional, cell-based", "settings": "Homo sapiens", "outline": "as §2"}},
  "note": "Activity calls are given as the source filed them. No cut-off for these calls is given here.",
  "data": [
    {"smiles": "N[C@@H](Cc1ccc(N(CCCl)CCCl)cc1)C(=O)O", "note": "[MELPHALAN]", "values": [
      {"measurement": "CC50", "setting": "HSC-4", "result": 81, "unit": "µM"},
      {"measurement": "CC50", "setting": "[1]", "result": "> 200", "unit": "µM"},
      {"measurement": "CC50", "setting": "[2]", "result": "> 200", "unit": "µM"},
      {"measurement": "CC50", "setting": "HL-60 [3]", "result": 6, "unit": "µM"},
      {"measurement": "CC50", "setting": "HSC-3", "result": 115, "unit": "µM"},
      {"measurement": "CC50", "setting": "[4]", "result": "> 200", "unit": "µM"},
      {"measurement": "CC50", "setting": "HSC-2 [5]", "result": 35, "unit": "µM"}
    ]},
    {"smiles": "COc1cc(/C=C/C(C)=O)cc(OC)c1OC", "values": [
      {"measurement": "CC50", "setting": "HSC-4", "result": 41, "unit": "µM"},
      {"measurement": "CC50", "setting": "[1]", "result": 188, "unit": "µM"},
      {"measurement": "CC50", "setting": "[2]", "result": 159, "unit": "µM"},
      {"measurement": "CC50", "setting": "HL-60 [3]", "result": 47, "unit": "µM"},
      {"measurement": "CC50", "setting": "HSC-3", "result": 72, "unit": "µM"},
      {"measurement": "CC50", "setting": "[4]", "result": 263, "unit": "µM"},
      {"measurement": "CC50", "setting": "HSC-2 [5]", "result": 55, "unit": "µM"}
    ]},
    {"smiles": "COc1cc(/C=C2\\CC/C(=C\\c3cc(OC)c(OC)c(OC)c3)C2=O)cc(OC)c1OC", "values": [
      {"measurement": "CC50", "setting": "HSC-4", "result": 58, "unit": "µM"},
      {"measurement": "CC50", "setting": "[1]", "result": 247, "unit": "µM"},
      {"measurement": "CC50", "setting": "[2]", "result": 240, "unit": "µM"},
      {"measurement": "CC50", "setting": "HL-60 [3]", "result": 21, "unit": "µM"},
      {"measurement": "CC50", "setting": "HSC-3", "result": 89, "unit": "µM"},
      {"measurement": "CC50", "setting": "[4]", "result": 281, "unit": "µM"},
      {"measurement": "CC50", "setting": "HSC-2 [5]", "result": 19, "unit": "µM"}
    ]},
    {"smiles": "COc1ccc(/C=C/C(=O)/C=C/c2ccc([N+](=O)[O-])cc2)cc1", "values": [
      {"measurement": "CC50", "setting": "HSC-4", "result": 12, "unit": "µM"},
      {"measurement": "CC50", "setting": "[1]", "result": 141, "unit": "µM"},
      {"measurement": "CC50", "setting": "[2]", "result": 81, "unit": "µM"},
      {"measurement": "CC50", "setting": "HL-60 [3]", "result": 25, "unit": "µM"},
      {"measurement": "CC50", "setting": "HSC-3", "result": 16, "unit": "µM"},
      {"measurement": "CC50", "setting": "[4]", "result": 193, "unit": "µM"},
      {"measurement": "CC50", "setting": "HSC-2 [5]", "result": 6.3, "unit": "µM"}
    ]},
    {"smiles": "COc1cc(/C=C2\\CCCCCC2=O)cc(OC)c1OC", "values": [
      {"measurement": "CC50", "setting": "HSC-4", "result": 269, "unit": "µM"},
      {"measurement": "CC50", "setting": "[1]", "result": 277, "unit": "µM"},
      {"measurement": "CC50", "setting": "[2]", "result": 262, "unit": "µM"},
      {"measurement": "CC50", "setting": "HL-60 [3]", "result": 31, "unit": "µM"},
      {"measurement": "CC50", "setting": "HSC-3", "result": 200, "unit": "µM"},
      {"measurement": "CC50", "setting": "[4]", "result": 291, "unit": "µM"},
      {"measurement": "CC50", "setting": "HSC-2 [5]", "result": 214, "unit": "µM"}
    ]},
    {"smiles": "COc1cc(/C=C2\\CCCC/C(=C\\c3ccc([N+](=O)[O-])cc3)C2=O)cc(OC)c1OC", "values": [
      {"measurement": "CC50", "setting": "HSC-4", "result": 100, "unit": "µM"},
      {"measurement": "CC50", "setting": "[1]", "result": 198, "unit": "µM"},
      {"measurement": "CC50", "setting": "[2]", "result": 256, "unit": "µM"},
      {"measurement": "CC50", "setting": "HL-60 [3]", "result": 266, "unit": "µM"},
      {"measurement": "CC50", "setting": "HSC-3", "result": 279, "unit": "µM"},
      {"measurement": "CC50", "setting": "[4]", "result": 370, "unit": "µM"},
      {"measurement": "CC50", "setting": "HSC-2 [5]", "result": 116, "unit": "µM"}
    ]},
    {"smiles": "COc1cc(/C=C2\\CCCC/C(=C\\c3cc(OC)c(OC)c(OC)c3)C2=O)cc(OC)c1OC", "values": [
      {"measurement": "CC50", "setting": "HSC-4", "result": 67, "unit": "µM"},
      {"measurement": "CC50", "setting": "[1]", "result": 276, "unit": "µM"},
      {"measurement": "CC50", "setting": "[2]", "result": 229, "unit": "µM"},
      {"measurement": "CC50", "setting": "HL-60 [3]", "result": 46, "unit": "µM"},
      {"measurement": "CC50", "setting": "HSC-3", "result": 132, "unit": "µM"},
      {"measurement": "CC50", "setting": "[4]", "result": 250, "unit": "µM"},
      {"measurement": "CC50", "setting": "HSC-2 [5]", "result": 113, "unit": "µM"}
    ]},
    {"smiles": "COc1cc(/C=C/C(=O)/C=C/c2ccc([N+](=O)[O-])cc2)cc(OC)c1OC", "values": [
      {"measurement": "CC50", "setting": "HSC-4", "result": 3.8, "unit": "µM"},
      {"measurement": "Activity", "setting": "HL-60 [6]", "result": "Active"},
      {"measurement": "CC50", "setting": "[1]", "result": 94, "unit": "µM"},
      {"measurement": "Activity", "setting": "HSC-2 [7]", "result": "Active"},
      {"measurement": "CC50", "setting": "[2]", "result": 16, "unit": "µM"},
      {"measurement": "Activity", "setting": "HSC-2 [8]", "result": "Active"},
      {"measurement": "CC50", "setting": "HL-60 [3]", "result": 6.4, "unit": "µM"},
      {"measurement": "CC50", "setting": "HSC-3", "result": 5.7, "unit": "µM"},
      {"measurement": "Activity", "setting": "HL-60 [9]", "result": "Active"},
      {"measurement": "CC50", "setting": "[4]", "result": 106, "unit": "µM"},
      {"measurement": "CC50", "setting": "HSC-2 [5]", "result": "< 3.1", "unit": "µM"},
      {"measurement": "Activity", "setting": "HL-60 [10]", "result": "Active"}
    ]},
    {"smiles": "COc1cc(/C=C2\\CCC/C(=C\\c3ccc([N+](=O)[O-])cc3)C2=O)cc(OC)c1OC", "values": [
      {"measurement": "CC50", "setting": "HSC-4", "result": 1.5, "unit": "µM"},
      {"measurement": "Activity", "setting": "HSC-2 [8]", "result": "inactive"},
      {"measurement": "Activity", "setting": "HSC-2 [11]", "result": "Active"},
      {"measurement": "Activity", "setting": "HL-60 [12]", "result": "Active"},
      {"measurement": "Activity", "setting": "HSC-2 [13]", "result": "Active"}
    ]},
    {"smiles": "COc1cc(/C=C2\\CCC/C(=C\\c3cc(OC)c(OC)c(OC)c3)C2=O)cc(OC)c1OC", "values": [
      {"measurement": "CC50", "setting": "HSC-4", "result": 36, "unit": "µM"},
      {"measurement": "CC50", "setting": "[1]", "result": 285, "unit": "µM"},
      {"measurement": "CC50", "setting": "[2]", "result": 335, "unit": "µM"},
      {"measurement": "CC50", "setting": "HL-60 [3]", "result": 46, "unit": "µM"},
      {"measurement": "CC50", "setting": "HSC-3", "result": 62, "unit": "µM"},
      {"measurement": "CC50", "setting": "[4]", "result": 388, "unit": "µM"},
      {"measurement": "CC50", "setting": "HSC-2 [5]", "result": 34, "unit": "µM"}
    ]},
    {"smiles": "COc1ccc(/C=C2\\CCC/C(=C\\c3ccc([N+](=O)[O-])cc3)C2=O)cc1", "values": [
      {"measurement": "CC50", "setting": "HSC-4", "result": "> 400", "unit": "µM"}
    ]}
  ]
}
